Test [1] deals with Mus musculus. The test is described as follows: Anticonvulsant activity against mouse model of LiCa/pilocarpine-induced status epilepticus assessed as delta at 20 mg/kg, po for 10 days by EEG method relative to control. It is filed as functional. Conditions: time 10 day. In outline: (§1)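 Male mice (20-30 g), five per group, dosed orally once daily for 10 days. Status epilepticus was then induced with LiCa (3 mEq/kg i.p.), atropine sulfate (1 mg/kg i.p.) 30 min before pilocarpine, and pilocarpine HCl (300 mg/kg i.p.) 2 h after LiCa. Normal controls received oral distilled water. Comparators were untreated SE, phenytoin and lamotrigine. One-way ANOVA with Tukey post-hoc; mean ± SD.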

Test [2] has as its system Mus musculus. The test is described as follows: Anticonvulsant activity against mouse model of LiCa/pilocarpine-induced status epilepticus assessed as amplitude at 20 mg/kg, po for 10 days by EEG method relative to control. It is filed as functional. As to conditions: time 10 day. Summed up:
as §1

The subject of test [3] is WI-38. Put plainly: Cytotoxicity against human WI-38 cells assessed as reduction in cell viability after 48 hrs by MTT assay. It is filed as cell-based. Conditions: WI-38, 48 h. Summed up: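 Cells from ATCC grown in DMEM with 10% FBS, insulin and 1% penicillin-streptomycin. Plated at 1.2-1.8 × 10,000 cells/well for 24 h, then exposed to compounds in DMSO vehicle for 48 h. MTT 0.5 mg/ml added for 2 h; absorbance read at 570 nm. Experiments run in triplicate.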
In general terms: Formazan colour is commonly taken as a measure of viable cells.

Test [4] concerns Mus musculus. The test is described as follows: Anticonvulsant activity against mouse model of LiCa/pilocarpine-induced status epilepticus assessed as theta at 20 mg/kg, po for 10 days by EEG method relative to control. It is filed as functional. Conditions: time 10 day. In outline: as §1
For test [5], the system named is Mus musculus. The test is described as follows: Anticonvulsant activity against mouse model of LiCa/pilocarpine-induced status epilepticus assessed as mean power frequency at 20 mg/kg, po for 10 days by EEG method relative to control. It is filed as functional. As to conditions: time 10 day. In outline: as §1
Test [6] has as its system Mus musculus. The test is described as follows: Anticonvulsant activity against mouse model of LiCa/pilocarpine-induced status epilepticus assessed as MDA level in brain at 20 mg/kg, po for 10 days by calorimetric method relative to control. It is filed as functional. Conditions: time 10 day. In outline: as §1
In test [7] the test system is Mus musculus. Put plainly: Anticonvulsant activity against mouse model of LiCa/pilocarpine-induced status epilepticus assessed as spectral edge frequency at 20 mg/kg, po for 10 days by EEG method relative to control. Conditions: time 10 day. It is filed as functional. Summed up:
as §1

In test [8] the test system is Mus musculus. The test is described as follows: Anticonvulsant activity against mouse model of LiCa/pilocarpine-induced status epilepticus assessed as amplitude density at 20 mg/kg, po for 10 days by EEG method relative to control. It is filed as functional. Conditions: time 10 day. In outline: as §1
The subject of test [9] is Mus musculus. The test is described as follows: Anticonvulsant activity against mouse model of LiCa/pilocarpine-induced status epilepticus assessed as GSH level in brain at 20 mg/kg, po for 10 days by calorimetric method relative to control. As to conditions: time 10 day. It is filed as functional. In outline: as §1
For test [10], the system named is Mus musculus. Put plainly: Anticonvulsant activity against mouse model of LiCa/pilocarpine-induced status epilepticus assessed as power pV2 at 20 mg/kg, po for 10 days by EEG method relative to control. It is filed as functional. Conditions: time 10 day. In outline: as §1
For test [11], the system named is Mus musculus. The test is described as follows: Anticonvulsant activity against mouse model of LiCa/pilocarpine-induced status epilepticus assessed as alpha at 20 mg/kg, po for 10 days by EEG method relative to control. It is filed as functional. Conditions: time 10 day. In outline:
as §1

Test [12] relates to Mus musculus. Put plainly: Anticonvulsant activity against mouse model of LiCa/pilocarpine-induced status epilepticus assessed as total power density at 20 mg/kg, po for 10 days by EEG method relative to control. It is filed as functional. Conditions: time 10 day. Summed up:
as §1

The test system of test [13] is Mus musculus. Put plainly: Anticonvulsant activity against mouse model of LiCa/pilocarpine-induced status epilepticus assessed as total power at 20 mg/kg, po for 10 days by EEG method relative to control. It is filed as functional. As to conditions: time 10 day. Summed up: as §1
The test system of test [14] is Mus musculus. The test is described as follows: Anticonvulsant activity against mouse model of LiCa/pilocarpine-induced status epilepticus assessed as Glutamate level in brain at 20 mg/kg, po for 10 days by ELISA relative to control. Conditions: time 10 day. It is filed as functional. In outline: as §1
Test [15] concerns Mus musculus. Put plainly: Anticonvulsant activity against mouse model of LiCa/pilocarpine-induced status epilepticus assessed as GABA level in brain at 20 mg/kg, po for 10 days by ELISA relative to control. It is filed as functional. Conditions: time 10 day. Summed up: as §1
(In general: ELISA stands for enzyme-linked immunosorbent assay.)

`Cc1nn(-c2ccccc2)c2nc(CC(=O)N3NC(=O)/C(=C\c4ccc(Cl)cc4)N=C3c3ccc(Cl)cc3)[nH]c(=O)c12`: the Activity is reported as 239.87% in [1]; 45.78% in test [2]; 54.18% in test [4]; -25.05% in [5]; -60.61% in test [6]; -13.39% in test [7]. For the same molecule, the Activity in [8] worked out at 69.3%; in [9], 146.06%; in test [10], 126.51%; in test [11], 35.86%; in [12] it was 181.99%; in test [13], 0.58%. Besides, the Activity is given as -58.56% in [14] and 82.22% in test [15]. For the same molecule, the IC50 in test [3] is 12.9 nM.
As for `CS(=O)(=O)CCNCc1ccc(-c2ccc3ncnc(Nc4ccc(OCc5cccc(F)c5)c(Cl)c4)c3c2)o1` [LAPATINIB], the Activity in test [1] is listed as 425.44%; in test [2] it was 122.67%; in test [4], 12.11%; in test [5], -50.58%; in test [6], -57.67%; in test [7], -34.07%. Moreover, the Activity in [8] was 142.55%; in [9] it was 172.32%; in [10] it was 272.65%; in [11], -8.6%; in test [12], 346.9%; in test [13], 33.24%. Moreover, the Activity is listed as -81.12% in [14] and 83.04% in test [15]. For the same molecule, the IC50 in [3] was found to be 45.2 nM.
Turning to `COc1ccc(/C=C2\N=C(c3ccc(C)cc3)N(C(=O)c3nc4c(c(C)nn4-c4ccccc4)c(=O)[nH]3)NC2=O)cc1`, the Activity is 295.04% in test [1]; 79.11% in [2]; 32.29% in [4]; -32.59% in [5]; -46.76% in test [6]; -18.75% in test [7]. For the same molecule, the Activity in test [8] turned out to be 56.84%; in test [9], 98.02%; in test [10], 198.49%; in [11], 4.98%; in [12], 222.48%; in test [13], 18.66%. In addition, the figures for the Activity in test [14] and in test [15] were -67.77% and 79.64%, respectively. Besides, the IC50 in [3] is 36.8 nM.
Consider `Cc1nn(-c2ccccc2)c2nc(CC(=O)N3NC(=O)/C(=C\c4ccc(Cl)cc4)N=C3c3ccccc3)[nH]c(=O)c12`, for which the Activity is recorded as 327.42% in test [1]; 82.67% in test [2]; 20.33% in test [4]; -44.11% in test [5]; -74.39% in test [6]; -28.09% in test [7]. The Activity in test [8] is 63.22%; in [9] it was 170%; in test [10] it was 204.36%; in [11] it was 0.12%; in test [12], 248.78%; in [13] it was 23.03%. Also, the Activity was -76.98% in test [14] and 80.61% in test [15]. The IC50 in [3] came out at 111 nM.
For `Cc1nn(-c2ccccc2)c2nc(CC(=O)N3NC(=O)/C(=C\c4ccccc4)N=C3c3ccc(Cl)cc3)[nH]c(=O)c12`, the Activity was 264.98% in test [1]; 55.11% in test [2]; 34.99% in test [4]; -28.52% in test [5]; -46.88% in test [6]; -17.33% in test [7]. Moreover, the Activity in test [8] was 68.09%; in test [9] it was 191.86%; in test [10] it was 117.95%; in test [11], 34.85%; in test [12] it was 175.43%; in test [13], 0.29%. Moreover, the Activity in test [14] is -45.51%; in [15] it was 40.05%. Besides, the IC50 in test [3] turned out to be 80.2 nM.

A word on the IC50: it is the concentration at which inhibition is half-maximal.
